Source: PMC10125284 (ACS Bio & Med Chem Au, 2022)
“Also recorded” adds a separate entry of the source. Read-outs that look alike come from different tables or passages of the source.

Key:
Tsr [1] = target: T1, Tsr (Escherichia coli, UniProt P02942); assay: Microfluidic chemotaxis assay, UU1250 expressing Tsr as sole receptor; assay type: cell-based; conditions: UU1250 expressing wild-type Tsr as sole receptor and GFP
Tar [2] = target: T2, Tar (Escherichia coli, UniProt P07017); assay: Microfluidic chemotaxis assay, UU1250 expressing Tar as sole receptor; assay type: cell-based; conditions: cells expressing Tar as sole receptor
Tsar [3] = target: T3, Tsar (Escherichia coli, UniProt P02942+P07017); assay: Microfluidic chemotaxis assay, UU1250 expressing hybrid Tsar as sole receptor; assay type: cell-based; conditions: cells expressing hybrid Tsar as sole receptor
Tasr [4] = target: T4, Tasr (Escherichia coli, UniProt P02942+P07017); assay: Microfluidic chemotaxis assay, UU1250 expressing hybrid Tasr as sole receptor; assay type: cell-based; conditions: cells expressing hybrid Tasr as sole receptor
[5] = system: wild-type E. coli strain RP437; assay: Microfluidic chemotaxis assay, wild-type strain RP437; assay type: cell-based, Escherichia coli; conditions: wild-type E. coli RP437, all five chemoreceptors
Tsr^R64A = Tsr^R64A (Escherichia coli, UniProt P02942, R64A); assay: Microfluidic chemotaxis assay, cells expressing Tsr^R64A as sole receptor; assay type: cell-based
Tsr^N68A [6] = target: T5, Tsr^N68A (Escherichia coli, UniProt P02942, N68A); assay: Microfluidic chemotaxis assay, cells expressing Tsr^N68A as sole receptor; assay type: cell-based
Tsr^R64AN68A = Tsr^R64AN68A (Escherichia coli, UniProt P02942, N68A/R64A); assay: Microfluidic chemotaxis assay, cells expressing Tsr^R64AN68A as sole receptor; assay type: cell-based
Tsr [7] = target: T1, Tsr; assay: FRET; assay type: cell-based; conditions: for effect of adaptation to L-serine on FRET response to ligand: Tsr adapted to 200 μM L-serine; for FRET response (kinase activity): Tsr as sole receptor, buffer-adapted
Tar [8] = target: T2, Tar; assay: FRET assay, cells expressing Tar as sole receptor; assay type: cell-based
Tsar [9] = target: T3, Tsar; assay: FRET assay, cells expressing Tsar as sole receptor; assay type: cell-based
Tasr [10] = target: T4, Tasr; assay: FRET assay, cells expressing Tasr as sole receptor; assay type: cell-based
wild-type RP437 = assay: FRET assay, wild-type RP437; assay type: cell-based, Escherichia coli
Tsr-LBD [11] = target: T6, Tsr-LBD (Escherichia coli, UniProt P02942); assay: Microscale thermophoresis; assay type: binding; conditions: for binding to Tsr-LBD in competition (MST): pocket saturated with high concentration of L-serine (25 mM)
T6 sequence (P02942 30-190): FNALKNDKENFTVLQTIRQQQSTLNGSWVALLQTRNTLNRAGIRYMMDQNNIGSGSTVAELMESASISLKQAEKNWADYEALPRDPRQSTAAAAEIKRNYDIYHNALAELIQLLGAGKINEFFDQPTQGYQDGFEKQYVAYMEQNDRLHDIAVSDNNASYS
In short: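 Tsr residues 30-190 carrying an N-terminal 6×His tag were expressed in E. coli after 1 mM IPTG induction for 6 h at 28 °C. The protein was purified by Ni affinity and gel filtration (50 mM Tris-HCl pH 8.0, 200 mM NaCl) and labelled with a RED-tris-NTA His-tag dye. Compound serial dilutions in HEPES buffer were mixed 1:1 with protein and read in capillaries at 60% excitation and 20% MST power. Kd came from dose-response fits of normalised traces, temperature-jump/thermophoresis mode.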

Tsr^N68A [12] = target: T5, Tsr^N68A; assay: FRET assay, cells expressing Tsr^N68A as sole receptor; assay type: cell-based
Tsr-LBD [13] = target: T6, Tsr-LBD; conditions: read-out: Kd, previously reported; cited from earlier work

Sequence of Tsr^R64A (P02942 whole entry R64A): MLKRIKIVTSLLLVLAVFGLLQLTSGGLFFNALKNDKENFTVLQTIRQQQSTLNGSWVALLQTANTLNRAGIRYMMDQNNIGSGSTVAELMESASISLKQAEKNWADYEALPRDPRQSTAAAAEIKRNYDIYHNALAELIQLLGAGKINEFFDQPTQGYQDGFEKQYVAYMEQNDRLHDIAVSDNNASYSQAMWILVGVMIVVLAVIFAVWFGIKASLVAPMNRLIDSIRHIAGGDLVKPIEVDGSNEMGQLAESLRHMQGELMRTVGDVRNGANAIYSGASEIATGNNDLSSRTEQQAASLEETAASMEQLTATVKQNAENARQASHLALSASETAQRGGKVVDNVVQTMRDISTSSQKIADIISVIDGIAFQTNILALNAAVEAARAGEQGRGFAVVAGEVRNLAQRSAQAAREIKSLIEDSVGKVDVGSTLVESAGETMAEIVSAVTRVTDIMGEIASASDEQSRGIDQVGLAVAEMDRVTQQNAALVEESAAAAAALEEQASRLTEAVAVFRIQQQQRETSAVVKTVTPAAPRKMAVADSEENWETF
Sequence of Tsr^R64AN68A (P02942 whole entry R64A/N68A): as the sequence (P02942 whole entry R64A) above, with N68A counted along it
T2 sequence (P07017 whole entry): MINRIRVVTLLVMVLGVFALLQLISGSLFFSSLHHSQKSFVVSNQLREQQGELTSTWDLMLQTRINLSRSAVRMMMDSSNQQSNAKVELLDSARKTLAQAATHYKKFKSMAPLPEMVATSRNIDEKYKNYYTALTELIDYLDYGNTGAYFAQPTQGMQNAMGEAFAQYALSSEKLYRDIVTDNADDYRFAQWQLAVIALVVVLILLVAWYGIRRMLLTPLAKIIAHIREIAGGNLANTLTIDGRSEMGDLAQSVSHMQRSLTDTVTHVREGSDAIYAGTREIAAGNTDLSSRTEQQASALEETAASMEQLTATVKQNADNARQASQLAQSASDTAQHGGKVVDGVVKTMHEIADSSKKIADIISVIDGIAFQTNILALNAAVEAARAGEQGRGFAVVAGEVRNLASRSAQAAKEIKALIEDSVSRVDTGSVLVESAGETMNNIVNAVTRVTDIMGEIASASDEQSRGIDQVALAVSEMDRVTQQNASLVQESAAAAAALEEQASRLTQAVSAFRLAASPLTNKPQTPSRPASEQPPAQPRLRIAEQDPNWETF
T4 sequence (P07017 1-199): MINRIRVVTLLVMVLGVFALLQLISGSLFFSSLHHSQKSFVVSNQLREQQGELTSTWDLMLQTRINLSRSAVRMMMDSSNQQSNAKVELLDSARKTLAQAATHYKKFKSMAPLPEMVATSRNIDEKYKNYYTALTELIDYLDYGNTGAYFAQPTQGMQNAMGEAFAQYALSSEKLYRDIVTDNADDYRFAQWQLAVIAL
T4 sequence (P02942 202-551): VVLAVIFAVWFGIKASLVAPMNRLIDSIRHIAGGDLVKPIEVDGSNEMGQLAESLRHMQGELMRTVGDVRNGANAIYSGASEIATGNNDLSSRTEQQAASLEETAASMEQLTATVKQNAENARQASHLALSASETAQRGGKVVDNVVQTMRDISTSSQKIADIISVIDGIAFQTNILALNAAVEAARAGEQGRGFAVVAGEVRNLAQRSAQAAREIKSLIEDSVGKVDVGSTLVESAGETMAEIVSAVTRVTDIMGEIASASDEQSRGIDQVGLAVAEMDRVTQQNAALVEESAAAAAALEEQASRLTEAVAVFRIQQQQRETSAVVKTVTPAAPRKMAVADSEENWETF
T1 sequence (P02942 whole entry): as the sequence (P02942 whole entry R64A) above, with A64R counted along it
T3 sequence (P02942 1-201): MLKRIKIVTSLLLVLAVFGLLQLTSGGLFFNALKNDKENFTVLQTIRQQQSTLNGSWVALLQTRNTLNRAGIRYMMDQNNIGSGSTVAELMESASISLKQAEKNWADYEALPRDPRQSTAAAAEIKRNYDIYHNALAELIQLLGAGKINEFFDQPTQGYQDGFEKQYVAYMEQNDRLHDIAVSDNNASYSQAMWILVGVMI
T3 sequence (P07017 200-553): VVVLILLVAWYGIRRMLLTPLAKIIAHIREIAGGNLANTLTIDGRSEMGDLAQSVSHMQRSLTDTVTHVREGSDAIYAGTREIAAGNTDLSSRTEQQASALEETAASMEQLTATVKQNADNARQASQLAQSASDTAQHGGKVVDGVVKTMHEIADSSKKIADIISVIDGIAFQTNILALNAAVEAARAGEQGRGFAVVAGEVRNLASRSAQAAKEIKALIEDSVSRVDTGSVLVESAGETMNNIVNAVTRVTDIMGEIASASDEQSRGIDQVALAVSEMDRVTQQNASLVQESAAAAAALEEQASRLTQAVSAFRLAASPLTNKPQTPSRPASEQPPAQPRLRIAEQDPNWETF
T5 sequence (P02942 whole entry N68A): as the sequence (P02942 whole entry R64A) above, with A64R, N68A counted along it

SMILES | chemotactic response (microfluidic) (Tsr [1]) | chemotactic response (microfluidic) (Tar [2]) | chemotactic response (microfluidic) (Tsar [3]) | chemotactic response (microfluidic) (Tasr [4]) | chemotactic response (microfluidic) [5] | chemotactic response (microfluidic), compared with wild-type Tsr (Tsr^R64A) | chemotactic response (microfluidic), compared with wild-type Tsr (Tsr^N68A [6]) | chemotactic response (microfluidic), compared with wild-type Tsr (Tsr^R64AN68A) | effect of adaptation to L-serine on FRET response to ligand (Tsr [7]) | FRET response (kinase activity) (Tsr [7]) | FRET response (Tar [8]) | FRET response (Tsar [9]) | FRET response (Tasr [10]) | FRET response (wild-type RP437) | Kd (Tsr-LBD [11]) [mM] | binding to Tsr-LBD in competition (MST) (Tsr-LBD [11]) | FRET response (Tsr^N68A [12]) | Kd (Tsr-LBD [13]) [µM]
NC1(C(=O)O)CCCCC1 [ACHC, 1-aminocyclohexanecarboxylic acid] | robust repellent response | did not show obvious responses | robust repellent responses | did not show obvious responses | robust repellent responses | weaker repellent responses | weaker repellent responses; also recorded: weak repellent response | weaker repellent responses | significantly inhibited | repellent response | no or only a weak response | repellent response | no or only a weak response | repellent response | 10.6 ± 2.4 | could not bind | – | –
CC(C)C[C@H](N)C(=O)O [L-leucine] | repellent response | no response | repellent responses | no response | repellent responses | no response or much weaker responses | attractant response | no response or much weaker responses | significantly inhibited | repellent response | – | – | – | – | 23.6 ± 6.8 | could not bind | strong attractant response | –
N[C@@H](CO)C(=O)O [L-serine] | drifted up the L-serine gradient | – | – | – | – | weaker attractant responses | weaker attractant responses | weaker attractant responses | – | attractant response | – | – | – | – | 0.207 | – | – | 35.6
